# From ChEMBL document CHEMBL1156339, “A virtual screening hit reveals new possibilities for developing group III metabotropic glutamate receptor agonists” (J Med Chem, 2010)
# Active and inactive are the calls of the source. The calls are words filed in the database; no cut-off is given here.
# Legend:
# [1] = target: T1, Metabotropic glutamate receptor 8 (Rattus norvegicus, UniProt P70579); assay: (§1) Agonist activity at rat mGlu8 receptor expressed in HEK293 cells co-transfected with G-protein alpha and EAAC1 assessed as increase in intracellular calcium level after 1 hr by fluorescence microplate reader; type: functional, cell-based
# In short: (§2)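 HEK293 cells electroporated with rat receptor plus chimeric G-protein alpha subunit and EAAC1, grown 24 h in polyornithine-coated plates in glutamate/glutamine-free medium. Cells loaded 1 h at 37 °C with Fluo-4 AM in HBSS with 2.5 mM probenecid, washed. Agonist added after 20 s of recording. Fluorescence read at ex 485/em 525 nm over a concentration range, triplicate points. EC50 given as mean ± SEM of n experiments.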
# [2] = target: T2, Metabotropic glutamate receptor 4 (Rattus norvegicus, UniProt P31423); assay: (§3) Agonist activity at rat mGlu4 receptor expressed in HEK293 cells co-transfected with G-protein alpha and EAAC1 assessed as increase in intracellular calcium level after 1 hr by fluorescence microplate reader; type: functional, cell-based; in short: as §2
# [3] = target: T2, Metabotropic glutamate receptor 4; assay: Agonist activity at rat mGlu4 receptor expressed in HEK293 cells co-transfected with G-protein alpha and EAAC1 assessed as increase in intracellular inositol phosphate accumulation after 1 hr by scintillation counting; type: functional, cell-based
# In short: (§4)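 Rat receptor, chimeric G-protein alpha subunit and EAAC1 electroporated into HEK293 cells and grown 24 h in polyornithine-coated plates in glutamate/glutamine-free medium. Labelled overnight with 3H-myoinositol from 6 h post-transfection. Ambient glutamate degraded with glutamate-pyruvate transaminase, then agonist applied 30 min. Lysis 1 h in cold 0.1 M formic acid. 3H-IP isolated on Dowex and counted. IP normalised to IP plus membrane radioactivity, triplicate; mean ± SEM of n experiments.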
# [4] = target: Metabotropic glutamate receptor 1 (Rattus norvegicus) (UniProt P23385); assay: Agonist activity at rat mGlu1 receptor expressed in HEK293 cells; type: functional, cell-based
# In short: (§5)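 Receptor transiently electroporated into HEK293 cells (DMEM, 10% FCS, penicillin/streptomycin) with EAAC1 transporter, plated in 96-well plates; tested for agonist or antagonist activity coupled to PLC, read out by IP or Fluo-4 Ca2+ assays.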
# [5] = target: Metabotropic glutamate receptor 5 (Rattus norvegicus) (UniProt P31424); assay: Agonist activity at rat mGlu5 receptor expressed in HEK293 cells; type: functional, cell-based; in short: as §5
# [6] = target: T3, Metabotropic glutamate receptor 6 (Rattus norvegicus, UniProt P35349); assay: Agonist activity at rat mGlu6 receptor expressed in HEK293 cells co-transfected with G-protein alpha and EAAC1 assessed as increase in intracellular calcium level after 1 hr by fluorescence microplate reader; type: functional, cell-based; in short: as §2
# [7] = target: T3, Metabotropic glutamate receptor 6; assay: Agonist activity at rat mGlu6 receptor expressed in HEK293 cells co-transfected with G-protein alpha and EAAC1 assessed as increase in intracellular inositol phosphate accumulation after 1 hr by scintillation counting; type: functional, cell-based; in short: as §4
# [8] = target: Metabotropic glutamate receptor 7 (Rattus norvegicus) (UniProt P35400); assay: (§6) Agonist activity at rat mGlu7 receptor expressed in HEK293 cells co-transfected with G-protein alpha and EAAC1 assessed as increase in intracellular calcium level after 1 hr by fluorescence microplate reader; type: functional, cell-based
# In short: (§7)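 Rat mGlu7 electroporated into HEK293 cells with a chimeric G-protein α subunit and EAAC1. Cells were grown 24 h on polyornithine in glutamate/glutamine-free medium, then loaded with Fluo-4 AM in HBSS with 2.5 mM probenecid for 1 h at 37 °C and washed. Agonist was added 20 s into recording, and fluorescence was read at ex 485/em 525 nm. Points were run in triplicate across a concentration series to give EC50.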
# [9] = target: T1, Metabotropic glutamate receptor 8; assay: Agonist activity at rat mGlu8 receptor expressed in HEK293 cells co-transfected with G-protein alpha and EAAC1 assessed as increase in intracellular inositol phosphate accumulation after 1 hr by scintillation counting; type: functional, cell-based; in short: as §4
# [10] = target: Metabotropic glutamate receptor 2 (Rattus norvegicus) (UniProt P31421); assay: Agonist activity at rat mGlu2 receptor expressed in HEK293 cells assessed as increase in intracellular calcium level at 100 uM after 1 hr by fluorescence microplate reader; type: functional, cell-based
# In short: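 Rat mGlu2 transiently electroporated into HEK293 cells with EAAC1. Fluo-4 AM loaded 1 h at 37 °C in HBSS with 2.5 mM probenecid. Agonist applied at 100 μM after 20 s of recording, with DCG-IV 100 μM as reference. Fluorescence read at ex 485/em 525 nm.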
# [11] = target: Metabotropic glutamate receptor 4 (Rattus norvegicus) (UniProt P31423); assay: Agonist activity at rat mGlu4 receptor expressed in HEK293 cells co-transfected with G-protein alpha and EAAC1 assessed as increase in intracellular inositol phosphate accumulation at 100 uM after 1 hr by scintillation counting; type: functional, cell-based
# [12] = target: Metabotropic glutamate receptor 2 (Rattus norvegicus, UniProt P31421); assay: Agonist activity at rat mGlu2 receptor expressed in HEK293 cells assessed as increase in intracellular calcium level after 1 hr by fluorescence microplate reader; type: functional, cell-based; in short: as §2
# [13] = target: T4, Metabotropic glutamate receptor 7 (Rattus norvegicus, UniProt P35400); assay: as §6; type: functional, cell-based; in short: as §7
# [14] = target: Metabotropic glutamate receptor 7 (Rattus norvegicus) (UniProt P35400); assay: (§8) Agonist activity at rat mGlu7 receptor expressed in HEK293 cells co-transfected with G-protein alpha and EAAC1 assessed as increase in intracellular inositol phosphate accumulation […] by scintillation counting; type: functional, cell-based
# In short: (§9)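 Rat mGlu7 was transiently electroporated into HEK293 cells with a chimeric Gα subunit and EAAC1 and grown in glutamate/glutamine-free medium. Cells were labelled overnight with ³H-myoinositol from 6 h post-transfection, and ambient glutamate was removed with glutamate-pyruvate transaminase. Agonist was applied for 30 min, then cells were lysed 1 h in cold 0.1 M formic acid. ³H-IP was isolated on Dowex resin and eluted with 4 M formate for scintillation counting, with IP normalised to IP plus membrane counts. Triplicate points.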
# [15] = target: Metabotropic glutamate receptor 8 (Rattus norvegicus) (UniProt P70579); assay: as §1; type: functional, cell-based; in short: as §2
# [16] = target: Metabotropic glutamate receptor 4 (Rattus norvegicus) (UniProt P31423); assay: as §3; type: functional, cell-based; in short: as §2
# [17] = target: T4, Metabotropic glutamate receptor 7; assay: as §8; type: functional, cell-based; in short: as §9
# Rattus norvegicus = species: Rattus norvegicus; assay: Selectivity ratio of EC50 for rat mGlu8 receptor to EC50 for rat mGlu4 receptor
# [18] = target: Metabotropic glutamate receptor 4 (Rattus norvegicus) (UniProt P31423); assay: Agonist activity at rat mGlu4 receptor expressed in HEK293 cells co-transfected with G-protein alpha and EAAC1 assessed as increase in intracellular inositol phosphate accumulation […] by scintillation counting in presence of DCG4; type: functional, cell-based
# Metabotropic glutamate receptor 5 (Rattus norvegicus), sequence (P31424 21-1203 limits assumed): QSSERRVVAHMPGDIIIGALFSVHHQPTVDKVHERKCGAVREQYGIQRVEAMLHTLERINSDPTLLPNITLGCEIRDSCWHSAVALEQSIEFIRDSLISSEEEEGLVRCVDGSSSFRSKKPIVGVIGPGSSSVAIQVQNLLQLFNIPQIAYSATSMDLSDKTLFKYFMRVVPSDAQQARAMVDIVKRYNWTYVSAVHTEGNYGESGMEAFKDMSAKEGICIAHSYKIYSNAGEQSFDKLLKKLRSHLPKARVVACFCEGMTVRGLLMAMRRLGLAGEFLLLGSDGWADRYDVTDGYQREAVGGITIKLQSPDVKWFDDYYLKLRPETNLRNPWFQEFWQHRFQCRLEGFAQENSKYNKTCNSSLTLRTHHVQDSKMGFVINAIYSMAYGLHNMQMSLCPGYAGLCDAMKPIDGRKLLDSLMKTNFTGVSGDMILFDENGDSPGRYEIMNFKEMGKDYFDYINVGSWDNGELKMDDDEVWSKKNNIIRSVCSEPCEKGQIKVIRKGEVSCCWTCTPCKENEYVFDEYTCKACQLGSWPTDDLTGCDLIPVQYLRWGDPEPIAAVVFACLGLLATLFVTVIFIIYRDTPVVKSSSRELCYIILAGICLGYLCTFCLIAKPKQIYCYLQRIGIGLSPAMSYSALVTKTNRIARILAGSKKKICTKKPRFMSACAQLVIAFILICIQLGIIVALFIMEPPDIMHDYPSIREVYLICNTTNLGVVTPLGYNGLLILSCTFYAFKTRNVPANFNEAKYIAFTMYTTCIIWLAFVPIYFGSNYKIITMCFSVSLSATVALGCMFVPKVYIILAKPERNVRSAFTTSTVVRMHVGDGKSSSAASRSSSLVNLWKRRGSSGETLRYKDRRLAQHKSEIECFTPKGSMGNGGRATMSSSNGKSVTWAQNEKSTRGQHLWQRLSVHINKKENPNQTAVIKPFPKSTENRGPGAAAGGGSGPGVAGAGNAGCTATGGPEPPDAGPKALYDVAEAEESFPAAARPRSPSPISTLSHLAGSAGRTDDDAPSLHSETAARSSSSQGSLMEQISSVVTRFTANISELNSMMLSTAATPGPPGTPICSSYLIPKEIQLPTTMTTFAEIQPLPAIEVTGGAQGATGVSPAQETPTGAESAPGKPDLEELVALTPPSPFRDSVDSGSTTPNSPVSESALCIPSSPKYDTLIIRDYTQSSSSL
# T3 sequence (P35349 whole entry): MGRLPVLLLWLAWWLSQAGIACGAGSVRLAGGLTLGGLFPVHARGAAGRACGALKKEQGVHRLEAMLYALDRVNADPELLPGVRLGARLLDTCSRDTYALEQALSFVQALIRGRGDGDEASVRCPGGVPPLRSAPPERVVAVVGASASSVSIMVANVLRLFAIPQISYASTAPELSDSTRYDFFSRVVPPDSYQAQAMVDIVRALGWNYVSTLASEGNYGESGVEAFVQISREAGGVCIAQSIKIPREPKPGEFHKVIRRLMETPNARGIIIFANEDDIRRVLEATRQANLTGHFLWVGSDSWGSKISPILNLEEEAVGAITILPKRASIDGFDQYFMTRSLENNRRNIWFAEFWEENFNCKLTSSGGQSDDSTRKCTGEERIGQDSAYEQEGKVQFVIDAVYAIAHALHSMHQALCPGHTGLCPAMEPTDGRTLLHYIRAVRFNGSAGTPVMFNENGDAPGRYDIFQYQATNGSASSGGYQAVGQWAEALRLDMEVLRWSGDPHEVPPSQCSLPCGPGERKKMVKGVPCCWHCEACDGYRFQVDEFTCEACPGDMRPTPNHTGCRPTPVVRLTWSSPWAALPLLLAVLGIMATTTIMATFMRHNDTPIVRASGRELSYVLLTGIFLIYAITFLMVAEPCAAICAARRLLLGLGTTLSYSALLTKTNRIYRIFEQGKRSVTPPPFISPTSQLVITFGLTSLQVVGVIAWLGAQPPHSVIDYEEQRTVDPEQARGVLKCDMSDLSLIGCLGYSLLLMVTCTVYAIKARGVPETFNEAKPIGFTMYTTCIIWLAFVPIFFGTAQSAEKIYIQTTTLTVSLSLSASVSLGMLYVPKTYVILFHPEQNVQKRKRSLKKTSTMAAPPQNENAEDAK
# Metabotropic glutamate receptor 2 (Rattus norvegicus), sequence (P31421 19-872 limits assumed): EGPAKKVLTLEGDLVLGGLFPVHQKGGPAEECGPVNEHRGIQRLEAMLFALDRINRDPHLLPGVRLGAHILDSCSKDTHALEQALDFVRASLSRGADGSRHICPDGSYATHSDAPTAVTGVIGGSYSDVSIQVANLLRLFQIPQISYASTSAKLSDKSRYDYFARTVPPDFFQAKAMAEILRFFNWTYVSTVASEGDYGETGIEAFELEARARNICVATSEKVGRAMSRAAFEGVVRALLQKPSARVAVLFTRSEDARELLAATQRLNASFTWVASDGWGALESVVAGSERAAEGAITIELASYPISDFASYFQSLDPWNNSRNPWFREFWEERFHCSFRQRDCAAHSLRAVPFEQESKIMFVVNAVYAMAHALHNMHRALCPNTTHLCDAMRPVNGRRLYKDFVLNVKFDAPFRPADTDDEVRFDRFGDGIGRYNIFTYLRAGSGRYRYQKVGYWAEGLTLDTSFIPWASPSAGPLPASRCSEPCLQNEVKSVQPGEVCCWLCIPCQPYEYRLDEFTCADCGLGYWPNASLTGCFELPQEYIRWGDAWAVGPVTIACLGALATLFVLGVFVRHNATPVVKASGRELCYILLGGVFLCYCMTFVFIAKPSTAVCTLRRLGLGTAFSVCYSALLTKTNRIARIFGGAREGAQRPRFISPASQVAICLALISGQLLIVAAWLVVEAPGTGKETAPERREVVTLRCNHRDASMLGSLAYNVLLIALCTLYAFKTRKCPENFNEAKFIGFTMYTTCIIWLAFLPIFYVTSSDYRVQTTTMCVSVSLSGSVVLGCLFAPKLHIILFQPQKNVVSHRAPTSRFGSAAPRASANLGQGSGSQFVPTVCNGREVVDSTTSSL
# T4 sequence (P35400 whole entry): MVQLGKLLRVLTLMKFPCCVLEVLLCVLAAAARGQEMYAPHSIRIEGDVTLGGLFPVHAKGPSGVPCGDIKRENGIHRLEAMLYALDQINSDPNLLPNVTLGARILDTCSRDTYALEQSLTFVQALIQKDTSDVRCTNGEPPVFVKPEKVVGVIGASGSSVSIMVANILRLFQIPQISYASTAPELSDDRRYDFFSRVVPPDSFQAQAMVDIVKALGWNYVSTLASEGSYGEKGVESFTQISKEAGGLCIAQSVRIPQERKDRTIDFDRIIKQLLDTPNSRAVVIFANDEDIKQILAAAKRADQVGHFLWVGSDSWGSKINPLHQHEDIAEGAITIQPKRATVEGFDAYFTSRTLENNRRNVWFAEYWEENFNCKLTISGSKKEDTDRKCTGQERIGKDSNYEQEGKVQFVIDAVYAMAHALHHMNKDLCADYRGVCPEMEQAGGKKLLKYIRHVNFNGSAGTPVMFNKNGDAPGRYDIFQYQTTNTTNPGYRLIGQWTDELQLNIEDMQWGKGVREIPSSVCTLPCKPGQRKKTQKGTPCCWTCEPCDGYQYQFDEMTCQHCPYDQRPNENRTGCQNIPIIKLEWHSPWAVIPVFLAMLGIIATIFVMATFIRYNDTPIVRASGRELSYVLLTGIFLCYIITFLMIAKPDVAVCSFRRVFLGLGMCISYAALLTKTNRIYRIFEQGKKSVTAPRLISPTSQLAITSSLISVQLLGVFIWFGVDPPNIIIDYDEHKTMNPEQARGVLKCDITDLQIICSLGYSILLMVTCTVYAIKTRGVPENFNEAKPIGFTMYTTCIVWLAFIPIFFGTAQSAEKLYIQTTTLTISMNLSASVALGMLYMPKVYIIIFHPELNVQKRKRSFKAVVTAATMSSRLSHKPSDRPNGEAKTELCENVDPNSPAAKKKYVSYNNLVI
# Metabotropic glutamate receptor 7 (Rattus norvegicus), sequence (P35400 whole entry): as above
# T1 sequence (P70579 whole entry): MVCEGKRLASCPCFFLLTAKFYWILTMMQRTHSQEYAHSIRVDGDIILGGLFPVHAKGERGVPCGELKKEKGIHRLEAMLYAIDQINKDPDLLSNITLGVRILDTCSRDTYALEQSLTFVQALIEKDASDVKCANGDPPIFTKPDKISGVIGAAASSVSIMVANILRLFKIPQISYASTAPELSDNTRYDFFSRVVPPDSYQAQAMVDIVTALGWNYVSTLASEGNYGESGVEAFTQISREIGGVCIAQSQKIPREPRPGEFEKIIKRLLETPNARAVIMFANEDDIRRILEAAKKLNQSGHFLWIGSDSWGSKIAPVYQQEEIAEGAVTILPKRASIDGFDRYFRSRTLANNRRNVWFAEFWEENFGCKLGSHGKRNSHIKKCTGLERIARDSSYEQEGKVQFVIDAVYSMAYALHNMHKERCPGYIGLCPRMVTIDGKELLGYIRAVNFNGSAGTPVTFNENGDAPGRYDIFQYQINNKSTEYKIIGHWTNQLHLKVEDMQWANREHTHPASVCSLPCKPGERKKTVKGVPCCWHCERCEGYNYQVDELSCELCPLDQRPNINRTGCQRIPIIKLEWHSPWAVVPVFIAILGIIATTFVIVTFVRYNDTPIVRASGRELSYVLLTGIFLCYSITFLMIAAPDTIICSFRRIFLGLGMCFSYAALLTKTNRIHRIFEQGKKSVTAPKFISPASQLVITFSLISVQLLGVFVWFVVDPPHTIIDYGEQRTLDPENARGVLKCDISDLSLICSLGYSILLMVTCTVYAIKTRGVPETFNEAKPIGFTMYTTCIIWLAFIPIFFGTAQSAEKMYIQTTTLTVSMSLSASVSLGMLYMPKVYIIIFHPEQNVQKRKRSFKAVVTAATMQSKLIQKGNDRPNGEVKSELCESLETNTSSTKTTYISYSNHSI
# Metabotropic glutamate receptor 8 (Rattus norvegicus), sequence (P70579 whole entry): as above
Compound,EC50 [1] [µM],EC50 [2] [µM],EC50 [3] [µM],EC50 [7] [µM],EC50 [9] [µM],further results
N[C@@H](CCC[PH](=O)O)C(=O)O,73,209,–,–,–,–
N[C@@H](CCP(=O)(O)CC(CC(=O)O)C(=O)O)C(=O)O (some centres undefined),3.5,2.4,4.6,115,38,Activity [4]: inactive; Activity [5]: inactive; EC50 [6]: 42 µM; Activity [8]: inactive; Activity [10]: inactive
N[C@@H](CCP(=O)(O)CC1CCOC1=O)C(=O)O (some centres undefined),> 100,123,–,–,–,–
C/C(=C\C(=O)O)C(O)P(=O)(O)CC[C@H](N)C(=O)O (some centres undefined),–,–,–,–,–,Activity [11]: inactive
N[C@@H](CCP(=O)(O)/C=C/C(=O)O)C(=O)O,5.1,1,3,–,7.2,Activity [4]: inactive; Activity [5]: inactive; EC50 [12]: 6.7 µM; EC50 [6]: 1.1 µM; EC50 [13]: 43 µM; Activity [10]: Active
N[C@H](C(=O)O)C1[C@@H](C(=O)O)[C@@H]1C(=O)O (some centres undefined),–,–,–,–,–,EC50 [12]: 0.045 µM
N[C@@H](CCP(=O)(O)CC(=O)O)C(=O)O,2.7,7.4,2.4,131,0.91,Activity [4]: inactive; Activity [5]: inactive; EC50 [12]: 57 µM; EC50 [6]: > 100 µM; Activity [8]: inactive; Activity [14]: inactive; Activity [10]: Active
"N[C@@H](CCP(=O)(O)C(O)C1CC1C(=O)O)C(=O)O (single isomer, unassigned)",–,–,18,–,91,–
N[C@@H](CCCP(=O)(O)CCC(=O)O)C(=O)O,–,–,–,–,–,Activity [15]: inactive; Activity [16]: inactive
NC(CCP(=O)(O)CCCCC(=O)O)C(=O)O (centres undefined),–,–,–,–,–,Activity [11]: inactive
N[C@@H](CCP(=O)(O)C1COC(=O)C1)C(=O)O (some centres undefined),> 100,141,–,–,–,–
N[C@H](CCP(=O)(O)CCC(=O)O)C(=O)O,–,–,17,99,58,–
CC(CP(=O)(O)CC[C@H](N)C(=O)O)C(=O)O (some centres undefined),–,–,12.1,–,53,–
N[C@@H](CCP(=O)(O)CC(CCO)C(=O)O)C(=O)O (some centres undefined),76,20,–,–,–,–
N[C@@H](CCP(=O)(O)O)C(=O)O,0.3,0.13,0.096,3.3,0.24,EC50 [6]: 1 µM; EC50 [13]: 249 µM; EC50 [17]: 306 µM
NC(CCP(=O)(O)C(CC(=O)O)C(=O)O)C(=O)O (centres undefined),–,–,47,113,–,–
N[C@@H](CCP(=O)(O)CC(Cl)C(=O)O)C(=O)O (some centres undefined),8.3,1,3.8,–,8.1,Activity [4]: inactive; Activity [5]: inactive; EC50 [12]: 49 µM; EC50 [6]: 8.9 µM; EC50 [13]: > 100 µM; Activity [10]: Active; Ratio EC50 (Rattus norvegicus): 8
N[C@@]1(C(=O)O)C[C@H](C(=O)O)[C@H](C(=O)O)C1,–,–,1.74,10.6,5.1,EC50 [17]: 280 µM
N[C@@H](CCP(=O)(O)CCCC(=O)O)C(=O)O,18,8.5,11.4,> 100,19,Activity [4]: inactive; Activity [5]: inactive; EC50 [6]: 44 µM; Activity [8]: inactive; Activity [10]: inactive
N[C@@H](CCP(=O)(O)CCC(=O)O)C(=O)O,6.6,6.15,–,31,7.8,Activity [4]: inactive; Activity [5]: inactive; EC50 [6]: 6.7 µM; EC50 [13]: 89 µM
N[C@@H](CCP(=O)(O)C(CC(=O)O)CP(=O)(O)O)C(=O)O (some centres undefined),–,–,–,–,–,Activity [11]: 33%
N[C@@H](CCP(=O)(O)C(CC(=O)O)C(F)(F)F)C(=O)O (some centres undefined),–,–,26,–,–,–
N[C@@H](CCP(=O)(O)C(O)C(=O)O)C(=O)O (some centres undefined),2.9,7.2,–,–,–,–
N[C@@H](CCP(=O)(O)CCP(=O)(O)O)C(=O)O,–,–,88,–,48,–
N[C@@H](CCP(=O)(O)C(CC(=O)O)CC(=O)O)C(=O)O,–,–,114,–,–,–
NC(CP(=O)(O)CCC(=O)O)C(=O)O (centres undefined),–,–,–,–,–,Activity [11]: inactive
NC(CCP(=O)(O)CCC(=O)O)C(=O)O (racemic),–,–,7.1,32,20,EC50 [12]: 52 µM; Activity [10]: Active; Activity [18]: Dose-dependent effect
